Assay outcomes: PubChem, Broad Institute
FN deposition inh = fibronectin deposition inhibition | AH1F fibroblasts, Alexa488-fibronectin deposition fluorescence, overnight | inhibition, % at 12.6 µM | 0.086% of 350,000 active;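 active means mean inhibition across replicates of 30% or more, regardless of how many single replicates reach that level; inconclusive means mean under 30% yet at least half of replicates reach 30%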;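 further: positive control wells lacked labelled fibronectin entirely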
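Test system: AH1F fibroblast monolayer depositing Alexa488-labelled fibronectin into matrix. Input: 10000 cells per well. Technique: fluorescence, ex 485 nm, em 525 nm. Buffer or medium: DMEM plus 2% serum, read in PBS. Timing: 1 h cell adhesion before compound, then overnight fibronectin incubation. Compound: single dose, pinned. Read-out basis: inhibition from reduced deposited-fibronectin fluorescence.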
HIV Env fusion = HIV envelope-mediated fusion inhibition; inhibition, % at 12.3 µM; HeLa-JRFL Env/CEM21 cell fusion, luciferase; 1.1% of 360,000 active; AID 651610;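 active means mean replicate inhibition score of at least 50 and every replicate individually at or above 50; inconclusive means only one of the two criteria met; inactive means mean below 50 and not all replicates reaching 50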;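 further: 0% = plate neutral controls and 100% = maraviroc near 300 nM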
CFTR F508del cor = CFTR F508del correction in bronchial cells; 0.36% of 350,000 active; AID 720511; CFBE cells, YFP halide quenching; stimulated with forskolin plus potentiator P3; % fluorescence drop versus neutral controls; activity (quench increase), % at 7.58 µM;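 active means mean added fluorescence quench of at least 8% versus neutral control, with both replicates also reaching 8%; inconclusive means only one of the mean or replicate conditions met; inactive means mean below 8% and not both replicates reaching 8%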;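 further: cells transiently co-express mutant CFTR-F508del with the halide-sensitive YFP; corrector assay measuring rescue of mutant channel to the surface after 24 h compound exposure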
PAX8 reporter = inhibitors of PAX8 transcriptional activity in RMG-I cells. inhibition, % at 12.6 µM. 1.2% of 360,000 active. RMG-I TPO-luciferase reporter, SteadyGlo, 24 h;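 active means mean replicate inhibition at least 60% with every replicate also reaching 60%; inconclusive means only one of the two criteria is met; inactive means mean below 60% and not all replicates reaching 60%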;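 further: luciferase light reporting Pax8 driven TPO promoter activity; plate controls were median of neutral control wells for no effect and mitoxantrone controls for full effect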
EWS-Fli block = blocks EWS/Fli oncoprotein-driven transcription. A673 NR0B1-luciferase reporter, viability-normalised. inhibition, % at 12.6 µM. 0.67% of 350,000 active;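 active means mean inhibition of at least 50% after viability correction, with every replicate also passing that limit; inconclusive means mean reaches 50% but only one of two replicates passes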;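 further: firefly luciferase signal divided by Alamar Blue viability fluorescence both relative to DMSO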
PGC1a acetyl inh = modulators of PGC1a acetylation | U2OS PGC1a acetylation, AlphaScreen anti-acetyl-lysine; with virally co-expressed GCN5 acetyltransferase | inhibition, % at 15.6 µM | 0.17% of 350,000 active | AID 651687;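 active means every replicate shows inhibition of at least 40%; inconclusive means mean inhibition at least 40% but some replicate below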;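 further: 0% = neutral control wells and 100% = positive control wells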
* marks the source's active call; other numbers are inactive results; u = inconclusive; x = not tested or not shown; ! = a repeat was not active; [ ] = another dose, or the depositor's remark. Rows were chosen to be rich in hits. Some 2.3% of all compounds tested hit in one or more screens of this group.

SMILES	FN deposition inh	HIV Env fusion	CFTR F508del cor	PAX8 reporter	EWS-Fli block	PGC1a acetyl inh
C[C@H](CO)N1C[C@H](C)[C@H](CN(C)C(=O)Nc2ccccc2)OCc2cnnn2CCCC1=O	-9.2	-10.2	-4.3	1.4	-9.2	11.9
C[C@@H]1CN([C@H](C)CO)C(=O)Cc2cc(NS(=O)(=O)c3cccs3)ccc2O[C@H]1CN(C)Cc1ccc(C(=O)O)cc1	x	1.1[16.7 µM]	0.2	-8.0	4.9	5.2
O=C(c1ccc(F)cc1)N1CCCCN2[C@H](CO)[C@H](c3ccc(-c4ccc(F)cc4)cc3)[C@H]2C1	x	x	-4.2	21.5	-11.0	8.7
CCC(=O)Nc1ccc2c(c1)C(=O)N(C)C[C@@H](OC)[C@@H](C)CN(Cc1ccccn1)[C@H](C)CO2	0.5	9.5[16.7 µM]	0.2	-1.2	0.1	8.7
CCCNC(=O)c1nnsc1S(=O)(=O)c1ccc(Cl)cc1	21.1	-15.1	-8.1	112.0*	13.0	-82.4
C[C@H]1CN([C@@H](C)CO)C(=O)CCCn2nncc2CO[C@H]1CN(C)C(=O)Nc1ccccc1	-7.8	15.9	0.4	9.2	9.1	-11.3
CC(=O)N1[C@H](CNC(=O)CN2CCOCC2)[C@@H](c2ccccc2)[C@@H]1CO	-9.0	x	0.0	-7.6	-3.0	-0.1
CCNC(=O)C[C@@H]1CC[C@@H]2[C@H](COc3ccc(NC(=O)Nc4ccc(Cl)cc4)cc3C(=O)N2C)O1	-22.1	27.1[16.7 µM]	-0.8	11.6	-9.0	0.9
CC[C@@]12C(=O)N(c3cccc(F)c3)C(=O)N1[C@H](c1cccc(C)c1)[C@@H]1C(=O)N(Cc3ccccc3)C(=O)[C@@H]12	-3.5	20.6	0.6	-12.2	-8.1	-5.3
COCC(=O)N1[C@H](CO)[C@@H](c2ccccc2)C12CN(C(=O)Cc1ccccn1)C2	x	x	2.2	-25.9	-4.5	-4.0
NC(=O)[C@H]1[C@@H]2C(=O)O[C@@H](c3ccccc3)[C@@H](c3ccccc3)N2[C@@H](c2ccc(O)cc2)[C@]12C(=O)Nc1ccc(C#CC3(O)CCCCCC3)cc12	x	-9.6[16.7 µM]	0.3	1.7	-4.6	x
O=C(Cc1ccccn1)NCC[C@@H]1CC[C@@H](NC(=O)Nc2ccc(C(F)(F)F)cc2)[C@H](CO)O1	7.3	-0.5[16.7 µM]	-0.1	15.1	-10.6	-2.5
Cc1ccc(CSc2nccc(-c3c(C)nc4ccccn34)n2)cc1	-5.4	33.1	-0.1	3.6	55.9*	-9.9
COCCCNC(=O)C[C@H]1C[C@@]2(C(=O)OC)C(=C[C@H](C(C)(C)C)O[C@@H]2C)N(CCC2=CCCCC2)C1=O	2.6	59.8*	-0.4	-4.6	-4.2	x
C[C@H](CO)N1C[C@H](C)[C@H](CN(C)S(=O)(=O)c2ccccc2)Oc2ccc(NC(=O)Cn3cnnn3)cc2CC1=O	x	65.2*[16.7 µM]	-1.7	16.0	-4.2	9.1
CC(C)(C)c1ccc(C(=O)CC(=O)c2cc(Cl)ccc2O)cc1	x	83.5*	x	x	x	6.3
Nc1[nH]nc2ncc3cc4ccccc4nc3c12	-12.4	-39.2	11.7*	-38.7	-31.9	16.3
C[C@@H]1CN([C@H](C)CO)C(=O)CCCn2nncc2CO[C@H]1CN(C)C(=O)Nc1ccnc(N2CCOCC2)c1	0.7	7.0	1.4	-6.5	-3.6	-2.7
Cn1cnc([N+](=O)[O-])c1Sc1nc(N)nc2c1ncn2C1CC(O)C(CO)O1 (stereo not drawn)	0.3	u	-0.2	74.1*	32.6	5.3
O=C(Nc1ccc(Cl)cc1)OCCn1nnnc1C(c1ccccc1Cl)N1CCOCC1 (stereo not drawn)	x	112.9*	x	7.8	x	x
COc1ccc(Nc2nc3cc(-c4sccc4C)sc3c(=O)n2C)cc1OC	-2.3	-181.6	9.6*	-16.7	-1.9	-33.7
Cc1ccccc1S(=O)(=O)N1[C@H](CO)[C@@H](c2ccc(C#CC3CC3)cc2)[C@@H]1C#N	-20.6	x	0.9	64.4*	13.2	-3.6
COc1ccccc1S(=O)(=O)N(C)C[C@@H]1Oc2cc(C#CCC3CCCC3)ccc2S(=O)(=O)N([C@@H](C)CO)C[C@H]1C	5.7	15.4[16.7 µM]	4.1	73.0*	-2.6	1.1
COc1ccc(OC)c(C2=CC(=O)C[C@H](c3ccc4c(c3)OCO4)C2)c1	-1.0	1.6	4.3	-6.6	65.7*	-27.5
O=C(OCCO)c1c(-c2ccccc2)oc2c1C(OCCO)CCC2 (stereo not drawn)	x	61.3*	-1.3	-9.2	-9.5	x
SMILES	FN deposition inh	HIV Env fusion	CFTR F508del cor	PAX8 reporter	EWS-Fli block	PGC1a acetyl inh
COc1ccccc1C#Cc1ccc([C@H]2[C@H](CO)N3CCCCN(C(=O)C4CC4)C[C@@H]23)cc1	x	x	-0.4	24.2	-3.2	-14.8
CC(=O)Oc1ccc(-c2csnn2)cc1	x	x	x	x	x	94.6*
O=C(C[C@@H]1C=C[C@H](NS(=O)(=O)c2ccccc2)[C@@H](CO)O1)NCc1ccccc1F	x	-3.3[16.7 µM]	2.9	-8.7	-8.1	-3.5
O=C(Nc1ccccc1F)N1C[C@H]2[C@@H](c3ccccc31)[C@@H](CO)N2C(=O)c1ccccn1	x	x	9.7*	-74.9	-14.6	-4.8
CN(CC(=O)Nc1ccc(Cl)c(C(F)(F)F)c1)C(=O)C1(c2ccccc2)CC1	-10.4	55.6*	-2.6	14.6	-2.7	2.5
COc1ccc(NC(=O)N2CCCCN3[C@@H](CO)[C@@H](c4ccc(C#Cc5ccccc5)cc4)[C@@H]3C2)cc1	x	x	-2.9	111.0*	1.1	-44.0
COc1cccc(N=Nc2ccc(O)c3ncccc23)c1	4.9	-178.6	-0.1	48.3	-24.5	x
C[C@@H]1CN([C@@H](C)CO)C(=O)Cc2cc(NC(=O)Nc3ccc(C(F)(F)F)cc3)ccc2O[C@H]1CN(C)C(=O)NC1CCCCC1	x	-34.1[16.7 µM]	3.7	79.5*	38.5	-9.4
Cc1cccc(C)c1OCCNC(=O)C(=O)NCc1ccco1	7.3	-5.4	1.4	7.3	56.3*	x
O=C(/C=C/c1ccco1)Nc1cccc(C(=O)Nc2ccccc2C(=O)O)c1	-1.9	88.1*	-2.1	-3.7	-3.2	-2.8
O=CNc1cc(-c2cccc(F)c2)cn2c(-c3ccc(F)cc3)cnc12	-6.8	0.9	-0.6	20.5	5.2	x
C[C@H](CO)N1C[C@H](C)[C@@H](CN(C)C(=O)Nc2ccc3c(c2)OCO3)Oc2c(NC(=O)Cc3cn(C)c4ccccc34)cccc2C1=O	18.9	x	x	x	x	x
C[C@H]1CN([C@@H](C)CO)S(=O)(=O)c2ccc(C#Cc3ccncc3)cc2O[C@H]1CN(C)C(=O)Nc1ccc2c(c1)OCO2	x	x	3.8	64.8*	-0.1	-1.4
O=C(C[C@H]1C[C@@H]2c3cc(NC(=O)Nc4ccc(F)cc4)ccc3O[C@@H]2[C@@H](CO)O1)NCC1CC1	-0.8	94.8*[16.7 µM]	-0.7	10.3	3.1	4.7
COc1cc(C2C3=C(COC3=O)Oc3cc4c(cc32)OCO4)cc(OC)c1OC(C)=O (stereo not drawn)	-34.3	37.4	-1.3	80.4*	54.5*	-12.4
O=C(NCCCN1CCc2ccccc2C1)Nc1ccc(Cl)cc1	7.2	78.7*	x	x	x	-20.6
O=C(C1CC1)N1C[C@@H]2[C@H](c3ccccc31)[C@H](CO)N2S(=O)(=O)c1ccccc1	3.6	x	-0.1	7.5	5.9	-1.4
CN1CCN(c2ccc([N+](=O)[O-])cc2C(=O)c2ccc(Br)cc2)CC1	2.8	67.3	x	27.9	x	-0.2
COc1ccc(CN2CC3(CCN(C(=O)C4CCOCC4)CC3)c3c(n(C)c4cc(OC)ccc34)[C@@H]2CO)cc1	x	x	-0.8	-13.9	-3.0	2.7
